# Only some compounds are listed: those with a hit (about 2.4% of all), similar ones and a draw of the others.
# MOR-DOR inv ag – inverse agonists of MOR-DOR heterodimerization, primary screen, cell-based, luminescence | 340,000 compounds, 0.21% hits | cell-based MOR-DOR heterodimer luminescence, inverse agonism | inhibition, % at 9.3 µM; in the data active = inhibition above about 22%, passing the limit was not always enough;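 also: 0% = cells with DMSO and 100% = wells without cells with DMSO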
# Target sequence (P35372 whole entry, looked up): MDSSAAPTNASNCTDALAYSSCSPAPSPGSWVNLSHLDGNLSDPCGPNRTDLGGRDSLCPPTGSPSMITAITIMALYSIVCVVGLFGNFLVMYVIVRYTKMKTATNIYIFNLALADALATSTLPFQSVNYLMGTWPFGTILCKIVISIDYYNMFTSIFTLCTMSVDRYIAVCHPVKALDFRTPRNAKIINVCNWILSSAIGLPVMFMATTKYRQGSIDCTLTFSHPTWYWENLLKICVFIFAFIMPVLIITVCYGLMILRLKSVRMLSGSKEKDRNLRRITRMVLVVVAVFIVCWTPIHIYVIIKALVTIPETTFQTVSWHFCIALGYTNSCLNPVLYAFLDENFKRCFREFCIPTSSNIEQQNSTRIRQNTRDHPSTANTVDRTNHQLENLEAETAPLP
# Target sequence (P41143 whole entry, looked up): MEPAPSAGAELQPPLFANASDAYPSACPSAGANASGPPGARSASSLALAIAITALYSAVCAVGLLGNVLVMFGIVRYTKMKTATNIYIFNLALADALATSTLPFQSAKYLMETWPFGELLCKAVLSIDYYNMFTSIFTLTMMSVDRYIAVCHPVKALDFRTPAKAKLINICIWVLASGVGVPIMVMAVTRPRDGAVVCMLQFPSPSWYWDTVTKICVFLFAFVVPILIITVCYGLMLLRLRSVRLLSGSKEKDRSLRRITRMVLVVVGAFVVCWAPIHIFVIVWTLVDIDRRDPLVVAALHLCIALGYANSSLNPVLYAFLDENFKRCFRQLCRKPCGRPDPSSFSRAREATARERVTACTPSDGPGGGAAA
# MC4R ag barr – MC4R agonists recruiting beta-arrestin, primary screen, cell-based, luminescence, agonist arm of biased-ligand search | U2OS MC4R beta-arrestin complementation; percent of melanotan II response, DMSO zero | activation, % at 8.9 µM | 360,000 compounds, 0.98% hits | AID 540308, 2011;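 active = activation above a per-plate cutoff, the mean activation of sample wells on that plate plus 3 SD, cut at about 8% in these data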
# HTR5A ag ctr – HTR5A agonists in luminescence cell assay, primary screen, counter-screen for OPRM1-OPRD1 heterodimer agonist project, full-deck HTS | cell-based | activation, % at 9.3 µM | 340,000 compounds, 0.61% hits | AID 504692, 2011; in the data active = activation mostly above about 9.5%, no sharp cut-off; inactive = mostly below about 7.6%;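 also: 0% = cells with vehicle only and 100% = reference agonist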
# HTR5A inv ag – HTR5A inverse agonists in luminescence cell assay, primary screen, counter-screen for OPRM1-OPRD1 heterodimer inverse agonist project, full-deck HTS | 340,000 compounds, 0.083% hits | inhibition, % at 9.3 µM | HTR5A cell line, inverse agonism; in the data active = inhibition mostly above about 23%, no sharp cut-off; inactive = mostly below about 18%;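 also: 0% = cells with DMSO and 100% = no-cell wells with DMSO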
# MC4R antagonist – MC4R antagonists of cAMP signaling, primary screen, cell-based, TR-FRET, antagonist arm of biased-ligand search. Melanocortin receptor 4 (Homo sapiens), P32245. MC4R-expressing cells, MTII-stimulated cAMP, LANCE TR-FRET. AID 540295, 2011. inhibition, % at 6.5 µM. 360,000 compounds, 0.48% hits;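 active = inhibition above its plate's cutoff, the mean of tested wells on that plate plus 3 SD, cut at about 29% in these data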;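 also: 0% = Melanotan II alone and 100% = Melanotan II plus saturating MCL0020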
#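 Assay system: human MC4R-expressing U2OS cells; reagent: Melanotan II stimulation of cells; dosing: 6.5 µM single dose; timing: compound 30 min, challenge 1 h, detection 1 h; signal: TR-FRET cAMP assay; replicates: one well per compound, no replicates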
# MOR-DOR ag-1 – agonists of OPRM1-OPRD1 heterodimerization, primary screen, cell-based, luminescence. Mu-type opioid receptor (Homo sapiens) + Delta-type opioid receptor (Homo sapiens), …. cells. activation, % at 9.3 µM. 340,000 compounds, 0.3% hits;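 also: 0% = vehicle-treated cells and 100% = reference agonist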
# MOR-DOR ag-2 – OPRM1-OPRD1 heterodimerization promoters, counter-screen for HTR5A agonist project, cell-based, luminescence. shares compounds with HTR5A ag ctr. activation, % at 9.3 µM. 800 compounds, 13% hits. U2OS counter-screen cells, complementation luminescence, 3 h
# HTR5A ag conf – HTR5A agonists, retest of hits, confirmation, cell-based, luminescence; 800 compounds, 17% hits; HTR5A agonist cell assay; activation, % at 9.3 µM; shares compounds with HTR5A ag ctr; in the data active = activation above about 17%;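 also: 0% = cells with vehicle only and 100% = full reference agonist response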
# cAMP nonselect – nonselective cAMP signaling inhibitors, parental cells, counter-screen for MC4R biased antagonist project, cell-based, TR-FRET, U2OS, forskolin, triplicate. shares compounds with MC4R antagonist. LANCE TR-FRET. inhibition, % at 6.5 µM. 1,600 compounds, 26% hits;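 active = mean inhibition over triplicates above the low-control well mean plus 3 SD, set per campaign, cut at about 13% in these data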;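 also: signal is single emission at 671 nm which falls as cellular cAMP rises; 0% = forskolin-stimulated wells and 100% = buffer without forskolin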
# MC4R cAMP antag – MC4R cAMP antagonists, retest, confirmation, cell-based, TR-FRET | inhibition, % at 6.5 µM | shares compounds with MC4R antagonist | MC4R-expressing cells, MTII-stimulated cAMP | 1,600 compounds, 27% hits; in the data active = inhibition above about 29%;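 also: 0% = agonist stimulated wells alone and 100% = agonist stimulated wells plus saturating reference antagonist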
# MC4R barr ag – MC4R beta-arrestin agonists, retest, confirmation, cell-based, luminescence, U2OS; activation, % at 8.9 µM; shares compounds with MC4R ag barr; 2,400 compounds, 31% hits; U2OS MC4R beta-arrestin recruitment; scaled DMSO 0%, Melanotan II 100%;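 active = mean activation across replicates above the hit cutoff set in the earlier primary screen, cut at about 8% in these data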
# MOR DOR agonist – agonists of MOR-DOR heterodimerization, counter-screen for MC4R biased agonist project, cell-based, luminescence. AID 602194, 2012. activation, % at 9.2 µM. 2,400 compounds, 5.8% hits. shares compounds with MC4R ag barr. U2OS PathHunter beta-arrestin, beta-gal luminescence; percent of deltorphin B response, DMSO zero;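 active = mean activation across replicates exceeds the hit threshold derived in the earlier primary screen, cut at about 18% in these data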;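 also: 100% = deltorphin B at 0.9 µM final and 0% = DMSO alone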
# * marks the source's active call; other numbers are inactive results; . = no result given. Rule as the data show it, unless noted: active = activation above about 18%; inactive = the rest.
SMILES,MOR-DOR inv ag,MC4R ag barr,HTR5A ag ctr,HTR5A inv ag,MC4R antagonist,MOR-DOR ag-1,MOR-DOR ag-2,HTR5A ag conf,MC4R barr ag,MOR DOR agonist,others
CCOC(=O)c1c(CSC(=N)N)n(-c2ccc(C)cc2)c2cc(Br)c(OC(C)=O)cc12,-93,29*,17*,-98,1,16,14,8,14*,51*,
Cc1nn(Cc2ccc(F)cc2)c2sc(C(=O)Nc3nccs3)cc12,-66,13*,21*,-57,3,9,4,0,2,5,
Cc1ccc(-c2cc(-c3ccccc3)nc(Cl)n2)cc1,-34,4,3,-9,-5,6,.,.,.,.,
COc1ccccc1C1NC(=O)NC(C)=C1C(=O)OC1CCC(C)CC1 (stereo unspecified),-9,3,3,-32,4,2,.,.,.,.,
Cc1oc2c(c1C(=O)c1ccc(Cl)cc1)C(=O)C(=O)c1ccccc1-2,-17,0,0,0,8,3,.,.,.,.,
CN(CC(=O)Nc1ccccc1C(F)(F)F)C(=O)COc1cccnc1[N+](=O)[O-],6,0,-3,8,-2,-1,.,.,.,.,
CCOC(=O)c1c(N)sc(C(O)(C(F)(F)F)C(F)(F)F)c1-c1ccc(Cl)cc1,-49,-2,0,1,1,10,.,.,.,.,
Cc1ccc(C(=O)c2coc3c2C(=O)C(=O)c2ccccc2-3)cc1,-73,16*,19*,-33,-7,13,7,7,17*,9,
O=C(N/N=C/c1ccc(O)cc1)c1ccc(COc2cc(Cl)ccc2Cl)o1,-40,26*,14*,-42,5,7,41*,2,40*,9,
O=C(Nc1ccc2nc(SCc3ccc(Cl)cc3)sc2c1)c1ccccc1C(=O)N1CCOCC1,-32,10.0*,21*,-51,64*,7,12,6,24*,17,cAMP nonselect=30*;MC4R cAMP antag=66*
COc1ccc(CCNC(=O)CSc2cn(Cc3cccc(C)c3)c3ccccc23)cc1OC,5,0,-2,5,13,-1,.,.,.,.,
O=S(=O)(c1ccc(N2CCCC2)nc1)N1CCCC1,5,-1,-1,4,15,-1,.,.,.,.,
O=C(Nc1ccc2c(c1)OCO2)c1cc(-c2ccccc2Cl)on1,-46,32*,17*,-34,-5,7,0,4,2,4,
CCN1CCN(c2cc(-c3ccccc3)nc3cc(-c4cccc(F)c4)nn23)CC1,-45,12*,14*,-8,14,10,11,-3,2,14,
CCc1ccc(Nc2nnc(SCC(=O)NC(=O)c3cccn3C)s2)cc1,-66,20*,15*,-35,-7,13,0,-1,4,12,
COc1ccc(CCNC(=O)Cn2ccc3c(OC)cccc3c2=O)cc1OC,10,0,2,-8,-4,-2,.,.,.,.,
COc1ccc(-n2c(C)cc(C(=O)COC(=O)c3ccc(O)cc3O)c2C)cc1,-45,11*,15*,-12,9,11,7,10,3,11,
CCCn1c(SCC(=O)N2N=C3/C(=C/c4ccc(OC)cc4)CCCC3C2c2ccc(OC)cc2)n[nH]c1=O (stereo unspecified),-9,13*,23*,-77,6,2,26*,7,14*,9,
C=CCn1c(SCC(=O)c2ccc(OC)cc2)nnc1-c1cc2cccc(OC)c2o1,-24,53*,15*,-45,-5,6,4,12,12*,16,
O=C(OCC(O)C(O)C(O)COC(=O)c1ccccc1)c1ccccc1 (stereo unspecified),15,-3,-4,0,26,-3,.,.,.,.,
COc1cc(CNCc2ccccc2)cc(Cl)c1OC,-6,-3,-2,34,3,1,.,.,.,.,
CCCCCCCCCCOC(=O)Cn1c(COc2ccccc2OC)[n+](C)c2ccccc21,-41,19*,14*,-53,-11,9,37*,9,16*,29*,
CC(C)c1c(C(=O)N/N=C/c2ccc(OCc3ccccc3)cc2)nnn1-c1nonc1N,-13,14*,22*,-4,-1,2,41*,-1,4,6,
CCN(CC)C(=O)Cn1cc(S(=O)(=O)Cc2cccc([N+](=O)[O-])c2)c2ccccc21,9,-1,0,19,2,-2,.,.,.,.,
COc1ccc(NC(=O)CN(C)C(=O)/C=C/c2ccc(OCc3ccccc3)cc2)cc1,-83,19*,24*,-51,-1,10,2,1,8,12,
N#C/C(C(=O)NCc1ccccc1)=C1/N=C(NC(=O)c2ccco2)c2ccccc21,16,1,5,-16,3,-3,.,.,.,.,
Cc1cccc(C)c1NC(=O)Cn1c(=O)c2cccn2c2ccccc21,11,0,6,-1,4,-2,.,.,.,.,
